{"data": "Measured values from different studies", "target": "Ephrin type-A receptor 6 (EPHA6, Homo sapiens, UniProt Q9UF33)", "Sequence (Q9UF33 1-1036, as in one of the studies)": "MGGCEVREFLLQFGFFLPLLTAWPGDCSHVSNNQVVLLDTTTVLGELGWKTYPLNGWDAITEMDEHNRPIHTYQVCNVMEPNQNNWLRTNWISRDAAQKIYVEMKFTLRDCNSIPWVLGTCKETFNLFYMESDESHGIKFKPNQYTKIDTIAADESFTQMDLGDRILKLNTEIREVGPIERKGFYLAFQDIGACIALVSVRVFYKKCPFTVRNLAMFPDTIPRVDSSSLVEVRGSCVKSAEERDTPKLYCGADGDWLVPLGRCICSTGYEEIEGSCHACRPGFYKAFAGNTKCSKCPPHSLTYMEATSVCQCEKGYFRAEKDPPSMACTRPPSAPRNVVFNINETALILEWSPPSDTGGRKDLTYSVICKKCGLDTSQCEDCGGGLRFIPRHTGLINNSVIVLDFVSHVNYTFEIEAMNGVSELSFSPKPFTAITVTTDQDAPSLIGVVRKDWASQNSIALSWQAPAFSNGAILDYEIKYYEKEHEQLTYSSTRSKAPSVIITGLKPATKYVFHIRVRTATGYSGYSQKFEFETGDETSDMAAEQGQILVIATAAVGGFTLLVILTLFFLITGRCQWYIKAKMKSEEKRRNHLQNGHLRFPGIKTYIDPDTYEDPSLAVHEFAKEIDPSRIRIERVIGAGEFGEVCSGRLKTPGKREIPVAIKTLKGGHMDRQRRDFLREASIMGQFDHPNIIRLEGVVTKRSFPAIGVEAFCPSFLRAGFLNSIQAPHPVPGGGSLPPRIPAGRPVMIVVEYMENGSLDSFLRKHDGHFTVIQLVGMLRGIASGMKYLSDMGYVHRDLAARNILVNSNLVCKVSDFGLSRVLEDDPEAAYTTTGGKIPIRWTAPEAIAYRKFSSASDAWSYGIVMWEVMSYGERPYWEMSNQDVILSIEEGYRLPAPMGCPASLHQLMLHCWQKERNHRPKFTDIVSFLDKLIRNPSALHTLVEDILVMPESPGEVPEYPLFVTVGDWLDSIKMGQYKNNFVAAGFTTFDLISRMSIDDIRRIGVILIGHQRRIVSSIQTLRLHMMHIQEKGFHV", "note": "Each line is one published result; the experiments were not run side by side."}
{"Structure (SMILES)": "CC(C)(C)c1nc(-c2cccc(NS(=O)(=O)c3c(F)cccc3F)c2F)c(-c2ccnc(N)n2)s1", "read-out": "enzyme activity", "mode": "inhibitor", "method": "radiometric", "concentration": "1 µM", "endpoint": "remaining activity", "value": "72%"}
{"Structure (SMILES)": "N#Cc1ccc(Nc2ccc3[nH]c(=O)[nH]c3c2)c(Cl)c1", "read-out": "cell-free assay", "method": "competition with immobilised ligand", "concentration": "1 µM", "endpoint": "remaining binding", "value": "82%"}
{"Structure (SMILES)": "Cc1ccc(C(=O)Nc2ccc(CN3CCN(C)CC3)c(C(F)(F)F)c2)cc1C#Cc1cnc2cccnn12", "read-out": "cell-free assay", "concentration": "23.5 nM", "endpoint": "remaining signal", "value": "45%"}
{"Structure (SMILES)": "CS(=O)(=O)N1CCCC(NC(=O)[C@H](CCC2CCCCC2)NC(=O)c2ccc(CNC(=O)c3cnc4ccccn34)cc2)C1 (stereo partly shown)", "read-out": "cell-free assay", "method": "competition with immobilised ligand", "concentration": "0.1 µM", "endpoint": "remaining binding", "value": "100%"}
{"Structure (SMILES)": "Cc1sc(C(=O)NC2COC2)cc1-n1cc(NC(=O)Nc2c(F)cccc2Cl)cn1", "read-out": "enzyme activity", "mode": "inhibitor", "concentration": "10 µM", "endpoint": "remaining activity", "value": "80.2%"}
{"Structure (SMILES)": "Oc1cccc(-c2nc(N3CCOCC3)c3oc4ncccc4c3n2)c1", "read-out": "cell-free assay", "concentration": "0.5 µM", "endpoint": "remaining signal", "value": "79%"}
{"Structure (SMILES)": "CC(C)(C)c1nc2c(s1)c1nc(N)ncc1c1ccc(NS(=O)(=O)c3c(F)cccc3F)c(F)c12", "read-out": "enzyme activity", "mode": "inhibitor", "method": "radiometric", "concentration": "1 µM", "endpoint": "remaining activity", "value": "99%"}
{"Structure (SMILES)": "CC(=O)Nc1c(C(C)=O)c(=O)n(C)c2nc(-c3ccc(Cl)cc3Cl)c(-c3ccc(Cl)cc3)cc12", "read-out": "cell-free assay", "method": "competition with immobilised ligand", "concentration": "1 µM", "endpoint": "remaining binding", "value": "100%"}
{"Structure (SMILES)": "CC(C)(O)[C@H]1CC[C@H](Nc2ccc3ncc(-c4cccc(C(F)(F)F)c4)n3n2)CC1", "read-out": "enzyme activity", "mode": "inhibitor", "concentration": "1 µM", "endpoint": "remaining activity", "value": "91.1%"}
{"Structure (SMILES)": "Nc1ncnc2occ(-c3ccc(NC(=O)Nc4cc(C(F)(F)F)ccc4F)cc3)c12", "read-out": "cell-free assay", "concentration": "20 µM", "endpoint": "remaining signal", "value": "0%"}
{"Structure (SMILES)": "CC/C(=N\\NC(=O)NCc1cccc(O)c1)c1ccc(O)c(C)c1O", "read-out": "enzyme activity", "mode": "inhibitor", "concentration": "0.1 µM", "endpoint": "inhibition", "value": "1.5%"}
{"Structure (SMILES)": "CNC(=O)c1cc(Oc2ccc(NC(=O)Nc3ccc(Cl)c(C(F)(F)F)c3)cc2)ccn1", "read-out": "cell-free assay", "concentration": "0.5 µM", "endpoint": "remaining signal", "value": "42%"}
{"Structure (SMILES)": "O=C(Nc1cnn(-c2csc(C(=O)NC3COC3)c2)c1)Nc1ccccc1Cl", "read-out": "enzyme activity", "mode": "inhibitor", "concentration": "5 µM", "endpoint": "remaining activity", "value": "99.5%"}
